Bioassay records (PubChem)
H9c2 protect = myocardial damage modulation in H9c2 cells; 360,000 tested, 0.63% active; protection from H2O2 cell death, % at 20 µM; H9c2 cardiomyocytes, H2O2 injury protection, ATPLite, 2 h; AID 588492;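 active means compounds giving at least 50% protection of heart cells from peroxide-induced death in the single-dose screen, raw or plate-pattern-corrected value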;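 further: 0% = DMSO wells with peroxide and 100% = DMSO wells without peroxide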
ASAP1 GAP inh = inhibitors of human ASAP1 ArfGAP activity; ASAP1-stimulated ARF1 GTP hydrolysis, GDP FP detection; 360,000 tested, 0.19% active; Q9ULH1; inhibition, % at 16.5 µM; AID 624377; in the data active means inhibition above about 25%;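 further: 0% = vehicle with enzyme and substrate and 100% = no enzyme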
Neddylation inh = blocks human cullin neddylation; P61081+Q13564; 360,000 tested, 0.58% active; TR-FRET cullin neddylation, biochemical; inhibition, % at 25 µM; in the data active means inhibition above about 36%
Target sequence (P61081 whole entry, looked up): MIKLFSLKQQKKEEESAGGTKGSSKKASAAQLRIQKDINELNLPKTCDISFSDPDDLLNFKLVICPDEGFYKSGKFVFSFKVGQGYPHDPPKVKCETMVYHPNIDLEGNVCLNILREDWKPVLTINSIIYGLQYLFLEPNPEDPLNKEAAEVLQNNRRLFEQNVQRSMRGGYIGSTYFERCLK
Target sequence (Q13564 whole entry, looked up): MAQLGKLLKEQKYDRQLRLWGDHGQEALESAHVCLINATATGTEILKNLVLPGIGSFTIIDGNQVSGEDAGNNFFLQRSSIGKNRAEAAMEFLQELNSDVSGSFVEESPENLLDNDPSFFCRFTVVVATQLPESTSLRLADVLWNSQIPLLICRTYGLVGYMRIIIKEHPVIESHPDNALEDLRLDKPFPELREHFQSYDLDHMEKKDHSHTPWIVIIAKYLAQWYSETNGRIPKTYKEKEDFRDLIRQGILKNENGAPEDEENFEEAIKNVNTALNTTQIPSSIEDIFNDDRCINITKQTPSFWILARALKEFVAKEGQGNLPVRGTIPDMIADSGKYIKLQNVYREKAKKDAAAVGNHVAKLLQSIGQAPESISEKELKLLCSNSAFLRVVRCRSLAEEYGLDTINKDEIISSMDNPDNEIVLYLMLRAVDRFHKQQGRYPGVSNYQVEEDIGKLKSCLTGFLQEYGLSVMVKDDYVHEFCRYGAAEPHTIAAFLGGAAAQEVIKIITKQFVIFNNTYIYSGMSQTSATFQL
ARFGAP1 inh = inhibitors of rat ARFGAP1. 360,000 tested, 0.26% active. inhibition, % at 16.5 µM. Arfgap1-stimulated ARF1 GTP hydrolysis, GDP FP detection. AID 651572;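 active means inhibition above a per-plate limit, mean inhibition of low control wells plus 3 SD, cut at about 25% in these data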;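 further: 0% = DMSO wells with enzyme and 100% = wells lacking Arfgap1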
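material = rat Arfgap1 catalytic domain, aa 1-136 | also added = human ARF1(Δ1-17)-GTP substrate | compound dosing = one concentration, 16.5 µM, DMSO 1.26% | times = GTP hydrolysis reaction 2 h at 25 °C | measured by = FP, GDP Alexa 633 tracer displaced from anti-GDP antibody, 620/688 nm | evaluation = percent inhibition of Arfgap1-stimulated GTP hydrolysis | replication = single well per compound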
* marks the source's active call; other numbers are inactive results; . = no result shown. This is a sample that favours compounds with a hit; in the whole collection about 1.6% have one here.

SMILES	H9c2 protect	ASAP1 GAP inh	Neddylation inh	ARFGAP1 inh
COc1ccccc1CC(=O)Nc1ccc2c(C)cc(=O)oc2c1	0	-4	.	2
CCOC(=O)c1c(C)[nH]c(O)c1C=Nc1ccc(C(F)(F)F)cc1	16	-6	2	-4
COc1ccc(C)cc1-n1nnnc1SCC(=O)c1ccc2c(c1)OCCO2	-13	6	-301	0
Cc1ccc(-n2nc3ccc(NC(=O)c4ccc5c(c4)OCO5)cc3n2)cc1	5	13	8	16
COc1cc(N(C)C)ccc1C=c1c2ccccc2n2c1cc(-c1ccccc1)[n+]2C	-20	36*	-28	13
O=C(NN1C(=O)c2ccccc2NC1c1ccccn1)c1ccccc1 (stereo not drawn)	0	-5	39*	3
Cn1c2ccccc2c(=O)c2ccc(NCc3ccc4c(c3)OCO4)cc21	71*	-1	.	0
COc1cc(/C=C(\C#N)C(=O)c2c(C)[nH]c3ccccc23)cc(OC)c1OC	14	5	1	-4
Nc1cc(=O)[nH]c(SCC(=O)Nc2cc(Cl)cc(Cl)c2)n1	6	7	8	-5
O=C(O)c1ccc(N/N=C/c2cc3cc4c(cc3nc2Cl)OCCO4)cc1	-27	-3	37*	7
Cc1[nH]n(-c2ccccc2)c(=O)c1/C=N/NC(=O)COc1ccccc1[N+](=O)[O-]	62*	1	-12	-12
O=C(Nc1ccc(F)cc1)C(CCc1ccccc1)N1CCN(Cc2c(F)cccc2Cl)CC1 (stereo not drawn)	.	-5	3	3
Cc1cc(C)n2nc(/C(C#N)=C/c3ccccn3)c(C#N)c2n1	42	-8	40*	-9
CCOc1ccc(CCN2C(=S)N([C@@H](Cc3ccc(O)cc3)CN3CCC[C@@H]3CN3C(=S)NC[C@@H]3CC(C)C)C[C@@H]2CC(C)C)cc1	-2	3	0	-9
CC(=O)Nc1ccc(/C=C/c2nc3ccccc3o2)cc1	-5	4	47*	-10
CC(C)NC(=O)N[C@H]1C=C[C@H](CC(=O)NCc2ccc(Oc3ccccc3)cc2)O[C@@H]1CO	.	9	9	4
CCN=C1NC(c2ccccc2)C(C(=O)OC)=C(C)N1Cc1ccc(C(F)(F)F)cc1 (stereo not drawn)	.	6	.	0
O=C(Cn1cncn1)N/N=C/c1cc([N+](=O)[O-])ccc1O	10	2	-29	-3
CC1CCC(C(C)C)C(NC(=O)c2ccncc2)C1 (stereo not drawn)	-1	.	1	.
CC1(C(=O)NCc2ccccc2Br)CCN1C(=O)Cc1ccc(-c2ccccc2)cc1 (stereo not drawn)	-11	10	5	-3
CCCNC(=O)c1ccccc1NC(=O)c1ccc2c(=O)n3c(nc2c1)CCC3	2	1	46*	10
CCOC(=O)c1ccc(Nc2nc(N)c3cc(OC)c(OC)cc3n2)cc1	-19	.	45*	.
CCOc1ccc(C(=O)COC(=O)Cn2[nH]c(=O)c3ccccc3c2=O)cc1	78*	-15	-5	8
COc1ccc(Nc2nc(Nc3ccc(OC)cc3)nc(-n3[nH]c(=O)c(C)c3C)n2)cc1	92*	-7	2	7
CC(=O)Nc1cccc(NC(=O)CSc2ccc(-c3ccccn3)nn2)c1	67*	18	0	-1
SMILES	H9c2 protect	ASAP1 GAP inh	Neddylation inh	ARFGAP1 inh
CCN(CC)CCN1CNC(=S)NC1	2	5	4	6
CC(=O)Nc1ccc(C(=O)N/N=C/c2ccccc2OC(=O)c2ccc(Cl)cc2)cc1	56*	8	3	-2
CCCCn1nc(NC(=O)c2cccs2)c2cc3cc(OC)ccc3nc21	62*	8	.	-4
CCCCc1c(-c2ccccc2OC)ncn1C(C)c1ccc(Cl)cc1 (stereo not drawn)	.	-2	.	-2
Cc1nc2ccccc2c(=O)n1/N=C/c1c(O)ccc2oc3c(c12)CCCC3	100*	8	10	0
O=c1[nH]c(N2CCN(c3ccccc3)CC2)nc2c1CCCC2	55*	1	-2	-9
Cc1sc(NC(=O)c2ccco2)c(CN2CCN(c3ccccn3)CC2)c1C	7	.	45*	.
COc1ccc(-c2cc(-c3nnc(COC(=O)C4CC4C)o3)c3ccccc3n2)cc1OC (stereo not drawn)	85*	-8	.	-7
COc1ccc(C(=O)COC(=O)Cn2[nH]c(=O)c3ccccc3c2=O)c(OC)c1	62*	5	0	3
O=C(CSc1ccc2nnc(-c3ccc(F)cc3)n2n1)N1CCCc2ccccc21	80*	6	0	6
COc1ccc(-c2cc3nc(C)cc(N4CCN(C(=O)c5ccoc5)CC4)n3n2)cc1	54*	1	.	6
COc1c(Br)cc(/C=N/n2c(-c3ccccc3)n[nH]c2=S)c(O)c1Br	64*	0	22	-7
Nc1ccc2c(c1)[nH]c(=O)c1ccccc12	68*	-18	.	-3
O=C(N/N=C/c1cc(Cl)cc(Cl)c1O)c1ccncc1	50*	11	-7	13
Cc1ccc(O)c(CNc2cnc3ccccc3c2)c1	-11	4	39*	0
O=C(CCc1ccc(O)c(O)c1)N/N=C/c1ccc2c(c1)OCO2	87*	7	-16	4
COCCCNc1nc2ccccc2nc1NS(=O)(=O)c1ccc(C)c(C)c1	-3	-14	42*	3
O=C(Nc1ccc2c(c1)[nH]c(=O)c1ccccc12)C(F)(F)F	64*	8	9	4
COc1ccc2[nH]c(=O)c(CN(Cc3cccs3)S(=O)(=O)c3c(C)ccc4nsnc34)cc2c1	69*	-7	-47	-10
COC(=O)C1=C(C)N(Cc2cccc(C(F)(F)F)c2)C(=NCc2ccc(C(F)(F)F)cc2)NC1c1ccc(F)cc1 (stereo not drawn)	.	5	.	20
Cc1ccc(C(=O)C(C)[n+]2cccc(C(N)=O)c2)cc1 (stereo not drawn)	0	15	5	6
Cc1cccnc1C1=NOC(Cc2ccccc2)C(=O)N1CCOc1ccc(F)cc1 (stereo not drawn)	-5	5	2	1
O=C(NC1CCCCC1)C(c1ccnc2ccccc12)n1c(=O)c(-c2ccccc2)nc2ccccc21 (stereo not drawn)	.	0	-69	-3
COc1ccc(OC)c(/C=N\NC(=O)CSc2nnc(CCCc3ccc(OC)c(C)c3)o2)c1	-27	6	37*	1
COc1cc(Cl)cc(/C=C/c2ccc3cccc(O)c3n2)c1OC	57*	-8	2	7
COc1ccc(CNC(=O)COC(=O)c2ccc(OCc3c(C)noc3C)cc2)cc1OC	-10	-9	-3	1
Oc1ccccc1C=NNC(=S)Nc1ccc(F)cc1	38	5	45*	11
C/C(=N\Nc1nc(C)cc(-c2ccccc2)n1)c1ccc(C)o1	48*	19	14	11
COC(=O)c1c(C)[nH]c(O)c1C=Nc1ccc(C(C)C)cc1	12	2	-19	-9
CC(=O)Nc1cccc(NC(=O)c2cc(-c3cccnc3)nc3ccc(Br)cc23)c1	80*	14	-163	-2
